Measurements published in EPA's CvTdb concentration-time database.

What was measured:
[1] = tested on: Rat; assay: concentration in kidney after dosing; settings: 0.5 h; dosed: Fluorotelomer alcohol 8+2; 24 mg/kg; oral; Male; Harlan Sprague Dawley
[2] = tested on: Rat; assay: concentration in plasma after dosing; settings: 12 h; dosed: Primidone; 80 mg/kg; oral; Female; F344
[3] = tested on: Rat; assay: concentration in liver after dosing; settings: 1848 h; dosed: Perfluorodecanoic acid; 10 mg/kg; oral; Female; Harlan Sprague Dawley
[4] = tested on: Rat; assay: concentration in plasma after dosing; settings: dosed: Perfluorodecanoic acid, 2 mg/kg, iv, Male, F344
[5] = tested on: Rat; assay: concentration in heart after dosing; settings: 6 h; dosed: Bis 2-Chloroethoxy Methane; 20 mg/kg; iv; Female; F344
[6] = tested on: Rat; assay: concentration in heart after dosing; settings: 6 h; dosed: Bis 2-Chloroethoxy Methane; 20 mg/kg; iv; Female; F344; remark: listed apart in the source
[7] = tested on: Rat; assay: concentration in liver after dosing; settings: 10 min; dosed: Bis 2-Chloroethoxy Methane; 20 mg/kg; iv; Female; F344
[8] = tested on: Rat; assay: concentration in plasma after dosing; settings: 1 h; dosed: Bis 2-Chloroethoxy Methane; 20 mg/kg; iv; Male; F344
[9] = tested on: Rat; assay: concentration in plasma after dosing; settings: 4 h; dosed: Bis 2-Chloroethoxy Methane; 20 mg/kg; iv; Female; F344
[10] = tested on: Rat; assay: concentration in thymus after dosing; settings: 8 h; dosed: Bis 2-Chloroethoxy Methane; 20 mg/kg; iv; Female; Harlan Sprague-Dawley
[11] = tested on: Rat; assay: concentration in plasma after dosing; settings: 10 min; dosed: Bis 2-Chloroethoxy Methane; 20 mg/kg; iv; Female; F344
[12] = tested on: Rat; assay: concentration in plasma after dosing; settings: 40 min; dosed: Bis 2-Chloroethoxy Methane; 20 mg/kg; iv; Female; F344
[13] = tested on: Rat; assay: concentration in plasma after dosing; settings: 2 h; dosed: Bis 2-Chloroethoxy Methane; 20 mg/kg; iv; Female; F344
[14] = tested on: Rat; assay: concentration in plasma after dosing; settings: dosed: Bis 2-Chloroethoxy Methane, 40 mg/kg, iv, Male, Harlan Sprague Dawley
[15] = tested on: Rat; assay: concentration in plasma after dosing; settings: dosed: dichloroacetic acid, 10 mg/kg, oral, Male, Harlan Sprague Dawley
[16] = tested on: Rat; assay: concentration in plasma after dosing; settings: dosed: dichloroacetic acid, 40 mg/kg, oral, Female, Harlan Sprague Dawley
[17] = tested on: Rat; assay: concentration in plasma after dosing; settings: 0.25 h; dosed: Wyeth-14643; 5.0 mg/kg; oral; Male; Sprague-Dawley
[18] = tested on: Rat; assay: concentration in liver after dosing; settings: 6.667 h; dosed: Thiodiglycolic Acid; 20 mg/kg; iv; Female; Harlan Sprague Dawley
[19] = tested on: Rat; assay: concentration in heart after dosing; settings: 1 h; dosed: Thiodiglycolic Acid; 20 mg/kg; iv; Female; Harlan Sprague Dawley
[20] = tested on: Rat; assay: concentration in plasma after dosing; settings: 1 h; dosed: Thiodiglycolic Acid; 20 mg/kg; iv; Male; Harlan Sprague Dawley
[21] = tested on: Rat; assay: concentration in plasma after dosing; settings: 1 h; dosed: Thiodiglycolic Acid; 20 mg/kg; iv; Female; Harlan Sprague Dawley
[22] = tested on: Rat; assay: concentration in plasma after dosing; settings: 6 h; dosed: Di-n-butyl phthalate; 100 mg/kg; oral; Male; Sprague-Dawley
[23] = tested on: Rat; assay: concentration in plasma after dosing; settings: 4 h; dosed: Di-n-butyl phthalate; 100 mg/kg; oral; Male; Sprague-Dawley
[24] = tested on: human; assay: concentration in blood after dosing; negative times count back from the end of exposure; settings: dosed: trichloroethylene, inhalation
Outline: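 Points were largely digitised from plot screenshots with WebPlotDigitizer or otherwise copied from tables, and they remain in the units each source reported. They come from published in vivo toxicokinetic studies and two structured collections. Sampling and analytical methods follow each source and were often not reported.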

OCCC(F)(F)C(F)(F)C(F)(F)C(F)(F)C(F)(F)C(F)(F)C(F)(F)C(F)(F)F [Fluorotelomer alcohol 8+2]
Settings | concentration in kidney [ng/g]
[1] | 1800

CCC1(c2ccccc2)C(=O)NC(=O)NC1=O [Phenobarbital]
Settings | concentration in plasma [ng/mL]
[2] | 2260

O=C(O)C(F)(F)C(F)(F)C(F)(F)C(F)(F)C(F)(F)C(F)(F)C(F)(F)C(F)(F)C(F)(F)F [Perfluorodecanoic acid]
Settings | concentration in liver [ng/g]
[3] | 27400

[4]
Settings | concentration in plasma [ng/mL]
24 h | 5510
1848 h | 410

ClCCOCOCCCl [Bis 2-Chloroethoxy Methane]
Settings | concentration in heart [ng/g] | concentration in liver [ng/g] | concentration in plasma [ng/mL] | concentration in thymus [ng/g]
[5] | 33.8 | – | – | –
[6] | 28.6 | – | – | –
[7] | – | 2550 | – | –
[8] | – | – | 1940 | –
[9] | – | – | 86.2 | –
[10] | – | – | – | 13.1
[11] | – | – | 9470 | –
[12] | – | – | 1720 | –
[13] | – | – | 150 | –

[14]
Settings | concentration in plasma [ng/mL]
5.333 h | 67
10 min | 22600

O=C(O)C(Cl)Cl [dichloroacetic acid]
concentration in plasma [ng/mL]
Settings | 1.25 h | 5 min | 10 min | 50 min
[15] | – | – | 862 | 167
[16] | 4620 | 5140 | – | –

Cc1cccc(Nc2cc(Cl)nc(SCC(=O)O)n2)c1C
Settings | concentration in plasma [ng/mL]
[17] | 2450

O=C(O)CSCC(=O)O [Thiodiglycolic Acid]
Settings | concentration in heart [ng/g] | concentration in liver [ng/g] | concentration in plasma [ng/mL]
[18] | – | 7630 | –
[19] | 2560 | – | –
[20] | – | – | 2150
[21] | – | – | 4150

CCCCOC(=O)c1ccccc1C(=O)O [Mono-n-butyl phthalate]
Settings | concentration in plasma [ng/mL]
[22] | 4950
[23] | 10200

O=C(O)C(Cl)(Cl)Cl [trichloroacetic acid]
concentration in blood [mg/kg], [24], duration: 2 hr - 20 min
Settings | 0 h | 0.5 h | 1 h | 1.5 h | 2 h | 21 h
1348 mg | 3 | 3.5 | 3.7 | 4.1 | 4.5 | 13.3
1681 mg | 2.8 | 3.6 | 3.9 | 4.5 | 5.2 | 13.6
3907 mg | 3 | 3.9 | 4.5 | 5.3 | 5.4 | 17.8

[24]
Settings | concentration in blood
-1.833 h, 1348 mg, duration: 2 hr - 20 min, during exposure | 0.6 mg/kg
-1.833 h, 1681 mg, duration: 2 hr - 20 min, during exposure | 0.4 mg/kg
-1.833 h, 3907 mg, duration: 2 hr - 20 min, during exposure | 0.7 mg/kg
-1 h, 1348 mg, duration: 2 hr - 20 min, during exposure | 1.4 mg/kg
-1 h, 1681 mg, duration: 2 hr - 20 min, during exposure | 1.1 mg/kg
-1 h, 3907 mg, duration: 2 hr - 20 min, during exposure | 1.6 mg/kg
-0.5 h, 1348 mg, duration: 2 hr - 20 min, during exposure | 2.3 mg/kg
-0.5 h, 1681 mg, duration: 2 hr - 20 min, during exposure | 1.7 mg/kg
-0.5 h, 3907 mg, duration: 2 hr - 20 min, during exposure | 2.3 mg/kg
0.1859 h, 100 ppm, duration: 4 hr, person | 3830 ng/mL
0.2626 h, 100 ppm, duration: 4 hr, person | 3950 ng/mL
0.4953 h, 100 ppm, duration: 4 hr, person | 4150 ng/mL
0.7295 h, 100 ppm, duration: 4 hr, person | 3520 ng/mL
1.042 h, 100 ppm, duration: 4 hr, person | 4390 ng/mL
2.008 h, 100 ppm, duration: 4 hr, person | 4230 ng/mL
2.056 h, 100 ppm, duration: 4 hr, person | 4950 ng/mL
4.002 h, 100 ppm, duration: 4 hr, person | 5130 ng/mL
4.087 h, 100 ppm, duration: 4 hr, person | 5830 ng/mL
5.968 h, 100 ppm, duration: 4 hr, person | 6280 ng/mL
6.071 h, 100 ppm, duration: 4 hr, person | 5770 ng/mL
8.056 h, 100 ppm, duration: 4 hr, person | 6100 ng/mL
8.086 h, 100 ppm, duration: 4 hr, person | 6680 ng/mL
10.05 h, 100 ppm, duration: 4 hr, person | 6680 ng/mL
10.13 h, 100 ppm, duration: 4 hr, person | 7050 ng/mL
12.03 h, 100 ppm, duration: 4 hr, person | 7200 ng/mL
12.16 h, 100 ppm, duration: 4 hr, person | 7480 ng/mL
14.01 h, 100 ppm, duration: 4 hr, person | 7110 ng/mL
14.05 h, 100 ppm, duration: 4 hr, person | 7820 ng/mL
16 h, 100 ppm, duration: 4 hr, person | 7960 ng/mL
16.01 h, 100 ppm, duration: 4 hr, person | 7740 ng/mL
17.81 h, 100 ppm, duration: 4 hr, person | 8690 ng/mL
17.98 h, 100 ppm, duration: 4 hr, person | 7930 ng/mL
41.89 h, 100 ppm, duration: 4 hr, person | 8480 ng/mL
44.06 h, 100 ppm, duration: 4 hr, person | 9620 ng/mL
65.95 h, 100 ppm, duration: 4 hr, person | 6780 ng/mL
67.63 h, 100 ppm, duration: 4 hr, person | 7420 ng/mL
89.84 h, 100 ppm, duration: 4 hr, person | 6470 ng/mL
91.02 h, 100 ppm, duration: 4 hr, person | 5310 ng/mL
324 s, 100 ppm, duration: 4 hr, person | 3160 ng/mL

[24], 100 ppm, duration: 4 hr, person, during exposure
Settings | concentration in blood [ng/mL]
-3.454 h | 294
-3.442 h | 210
-3.04 h | 620
-2.832 h | 741
-1.998 h | 1360
-1.982 h | 1680
-1.033 h | 2270
-0.8992 h | 2830
